From ChEMBL document CHEMBL1139407, “Pyridyl and thiazolyl bisamide CSF-1R inhibitors for the treatment of cancer” (Bioorg Med Chem Lett, 2008)
One block for each molecule: values may come before it.

Assays:
[1] = target: T1, Macrophage colony-stimulating factor 1 receptor (Homo sapiens, UniProt P07333); assay: Inhibition of CSF1R
NIH3T3 = assay: Antiproliferative activity against mouse 3T3 cells expressing human CSF1R after 72 hrs by Celltiter assay; type: functional
In short: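 3T3 cells engineered with human full-length CSF-1R, seeded in phenol red-free DMEM with 0.05% BSA and incubated overnight. Treated with DMEM containing 80 ng/ml M-CSF plus insulin, transferrin and selenium at multiple compound concentrations. […] Growth read by MTS-type CellTiter 96 Aqueous One after 72 h.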

[2] = Bioavailability in rat at 3 mg/kg, iv and 10 mg/kg, po; type: ADME, organism-based; settings: in vivo
[3] = Clearance in rat at 3 mg/kg, iv and 10 mg/kg, po; type: ADME, organism-based; settings: in vivo
[4] = Volume of distribution at steady state in rat at 3 mg/kg, iv and 10 mg/kg, po; type: ADME, organism-based; settings: in vivo, read-out: Vdss
[5] = Half life in rat at 3 mg/kg, iv and 10 mg/kg, po; type: ADME, organism-based; settings: in vivo
Mus musculus [6] = assay: Inhibition of phosphorylated CSF1R level in 3T3/CSF1R mutant cells xenografted nude mouse at 50 mg/kg, po after 2 hrs by ELISA; type: functional
In short: (§1)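 3T3 cells expressing constitutively active human mutant full-length CSF-1R (301–969) were implanted subcutaneously at 5 × 10⁶ cells in female nude mice and grown to tumors >250 mm³. After dosing, tumors were assayed for pCSF-1R by ELISA, and plasma was sampled for drug levels.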

Mus musculus [7] = assay: Inhibition of phosphorylated CSF1R level in 3T3/CSF1R mutant cells xenografted nude mouse at 50 mg/kg, po after 6 hrs by ELISA; type: functional; in short: as §1
[8] = target: T1, Macrophage colony-stimulating factor 1 receptor; assay: Inhibition of CSF1R assessed as residual enzyme activity at 1 uM
[9] = target: Ephrin type-A receptor 2 (Homo sapiens) (UniProt P29317); assay: Inhibition of EphA2 assessed as residual enzyme activity at 1 uM
[10] = target: Tyrosine-protein kinase HCK (Homo sapiens) (UniProt P08631); assay: Inhibition of Hck assessed as residual enzyme activity at 1 uM
[11] = target: Tyrosine-protein kinase Fyn (Homo sapiens) (UniProt P06241); assay: Inhibition of Fyn assessed as residual enzyme activity at 1 uM
[12] = target: RAF proto-oncogene serine/threonine-protein kinase (Homo sapiens) (UniProt P04049); assay: Inhibition of cRaf assessed as residual enzyme activity at 1 uM
[13] = target: Proto-oncogene tyrosine-protein kinase Src (Homo sapiens) (UniProt P12931); assay: Inhibition of Src assessed as residual enzyme activity at 1 uM
[14] = target: Vascular endothelial growth factor receptor 2 (Homo sapiens) (UniProt P35968); assay: Inhibition of KDR assessed as residual enzyme activity at 1 uM
[15] = target: Platelet-derived growth factor receptor beta (Homo sapiens) (UniProt P09619); assay: Inhibition of PDGFRbeta assessed as residual enzyme activity at 1 uM
[16] = target: Mast/stem cell growth factor receptor Kit (Homo sapiens) (UniProt P10721); assay: Inhibition of cKit assessed as residual enzyme activity at 1 uM
[17] = target: Glycogen synthase kinase-3 beta (Homo sapiens) (UniProt P49841); assay: Inhibition of GSK3-beta assessed as residual enzyme activity at 1 uM
[18] = target: Cyclin-dependent kinase 2 (Homo sapiens) (UniProt P24941); assay: Inhibition of CDK2/cyclinA assessed as residual enzyme activity at 1 uM
[19] = target: Insulin-like growth factor 1 receptor (Homo sapiens) (UniProt P08069); assay: Inhibition of IGF1-R assessed as residual enzyme activity at 1 uM
[20] = target: Insulin receptor (Homo sapiens) (UniProt P06213); assay: Inhibition of insulin receptor assessed as residual enzyme activity at 1 uM
[21] = target: Hepatocyte growth factor receptor (Homo sapiens) (UniProt P08581); assay: Inhibition of Met assessed as residual enzyme activity at 1 uM
[22] = target: Fibroblast growth factor receptor 1 (Homo sapiens) (UniProt P11362); assay: Inhibition of FGFR1 assessed as residual enzyme activity at 1 uM
[23] = target: Angiopoietin-1 receptor (Homo sapiens) (UniProt Q02763); assay: Inhibition of Tie2 assessed as residual enzyme activity at 1 uM
[24] = target: Inhibitor of nuclear factor kappa-B kinase subunit beta (Homo sapiens) (UniProt O14920); assay: Inhibition of IKK-beta assessed as residual enzyme activity at 1 uM
[25] = target: Tyrosine-protein kinase JAK2 (Homo sapiens) (UniProt O60674); assay: Inhibition of JAK2 assessed as residual enzyme activity at 1 uM
[26] = target: Receptor-type tyrosine-protein kinase FLT3 (Homo sapiens) (UniProt P36888); assay: Inhibition of Flt3 assessed as residual enzyme activity at 1 uM
[27] = target: Mitogen-activated protein kinase 1 (Homo sapiens) (UniProt P28482); assay: Inhibition of MAPK1 assessed as residual enzyme activity at 1 uM
[28] = target: Serine/threonine-protein kinase pim-1 (Homo sapiens) (UniProt P11309); assay: Inhibition of Pim-1 assessed as residual enzyme activity at 1 uM
[29] = target: Epidermal growth factor receptor (Homo sapiens) (UniProt P00533); assay: Inhibition of EGFR assessed as residual enzyme activity at 1 uM

T1 sequence (P07333 whole entry): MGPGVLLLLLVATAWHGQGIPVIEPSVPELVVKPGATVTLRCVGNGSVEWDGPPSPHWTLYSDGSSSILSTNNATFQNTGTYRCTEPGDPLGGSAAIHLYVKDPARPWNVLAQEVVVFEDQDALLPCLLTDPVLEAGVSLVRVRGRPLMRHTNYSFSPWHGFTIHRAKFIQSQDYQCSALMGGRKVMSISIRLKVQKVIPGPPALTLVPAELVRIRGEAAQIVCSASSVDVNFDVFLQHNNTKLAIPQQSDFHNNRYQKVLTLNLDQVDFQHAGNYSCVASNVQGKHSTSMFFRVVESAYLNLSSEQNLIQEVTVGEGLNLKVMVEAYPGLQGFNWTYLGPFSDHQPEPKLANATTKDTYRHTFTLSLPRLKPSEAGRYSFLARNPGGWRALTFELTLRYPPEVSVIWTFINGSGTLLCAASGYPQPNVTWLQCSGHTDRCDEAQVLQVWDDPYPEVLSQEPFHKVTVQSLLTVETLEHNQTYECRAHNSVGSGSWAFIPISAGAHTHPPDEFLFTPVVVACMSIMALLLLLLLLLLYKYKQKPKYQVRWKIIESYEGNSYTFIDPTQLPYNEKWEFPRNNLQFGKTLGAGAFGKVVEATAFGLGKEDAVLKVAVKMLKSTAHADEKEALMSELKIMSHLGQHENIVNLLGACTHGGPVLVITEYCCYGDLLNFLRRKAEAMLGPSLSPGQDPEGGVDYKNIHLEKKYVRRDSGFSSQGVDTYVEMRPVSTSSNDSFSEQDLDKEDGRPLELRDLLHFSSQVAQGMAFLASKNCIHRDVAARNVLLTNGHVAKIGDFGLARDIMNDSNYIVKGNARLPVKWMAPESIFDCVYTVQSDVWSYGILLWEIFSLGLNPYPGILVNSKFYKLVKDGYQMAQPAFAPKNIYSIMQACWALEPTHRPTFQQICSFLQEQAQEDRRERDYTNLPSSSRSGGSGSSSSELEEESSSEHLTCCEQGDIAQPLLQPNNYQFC
Mitogen-activated protein kinase 1 (Homo sapiens), sequence (P28482 whole entry): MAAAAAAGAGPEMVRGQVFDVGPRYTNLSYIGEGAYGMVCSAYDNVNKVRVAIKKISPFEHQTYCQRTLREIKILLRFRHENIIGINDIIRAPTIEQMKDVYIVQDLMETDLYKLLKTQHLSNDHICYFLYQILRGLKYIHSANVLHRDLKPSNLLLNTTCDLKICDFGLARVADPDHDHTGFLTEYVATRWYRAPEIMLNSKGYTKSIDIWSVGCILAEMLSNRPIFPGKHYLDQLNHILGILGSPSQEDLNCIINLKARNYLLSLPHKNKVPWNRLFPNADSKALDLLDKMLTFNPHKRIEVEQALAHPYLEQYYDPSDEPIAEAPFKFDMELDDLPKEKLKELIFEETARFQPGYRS
Proto-oncogene tyrosine-protein kinase Src (Homo sapiens), sequence (P12931 2-536 limits assumed): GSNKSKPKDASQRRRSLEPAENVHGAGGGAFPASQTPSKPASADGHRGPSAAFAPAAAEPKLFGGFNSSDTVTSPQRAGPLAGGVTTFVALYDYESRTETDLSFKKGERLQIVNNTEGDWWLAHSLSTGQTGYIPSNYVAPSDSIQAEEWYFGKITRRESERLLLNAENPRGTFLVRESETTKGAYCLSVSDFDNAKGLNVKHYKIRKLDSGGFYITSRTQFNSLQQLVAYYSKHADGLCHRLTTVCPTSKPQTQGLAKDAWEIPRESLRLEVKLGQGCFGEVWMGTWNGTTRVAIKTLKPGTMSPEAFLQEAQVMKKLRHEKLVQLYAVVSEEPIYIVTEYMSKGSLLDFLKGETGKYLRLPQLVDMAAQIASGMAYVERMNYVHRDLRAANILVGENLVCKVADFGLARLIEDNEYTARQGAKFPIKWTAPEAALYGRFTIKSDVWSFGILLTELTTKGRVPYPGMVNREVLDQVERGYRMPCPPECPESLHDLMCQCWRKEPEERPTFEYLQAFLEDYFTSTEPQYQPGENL
Hepatocyte growth factor receptor (Homo sapiens), sequence (P08581 whole entry): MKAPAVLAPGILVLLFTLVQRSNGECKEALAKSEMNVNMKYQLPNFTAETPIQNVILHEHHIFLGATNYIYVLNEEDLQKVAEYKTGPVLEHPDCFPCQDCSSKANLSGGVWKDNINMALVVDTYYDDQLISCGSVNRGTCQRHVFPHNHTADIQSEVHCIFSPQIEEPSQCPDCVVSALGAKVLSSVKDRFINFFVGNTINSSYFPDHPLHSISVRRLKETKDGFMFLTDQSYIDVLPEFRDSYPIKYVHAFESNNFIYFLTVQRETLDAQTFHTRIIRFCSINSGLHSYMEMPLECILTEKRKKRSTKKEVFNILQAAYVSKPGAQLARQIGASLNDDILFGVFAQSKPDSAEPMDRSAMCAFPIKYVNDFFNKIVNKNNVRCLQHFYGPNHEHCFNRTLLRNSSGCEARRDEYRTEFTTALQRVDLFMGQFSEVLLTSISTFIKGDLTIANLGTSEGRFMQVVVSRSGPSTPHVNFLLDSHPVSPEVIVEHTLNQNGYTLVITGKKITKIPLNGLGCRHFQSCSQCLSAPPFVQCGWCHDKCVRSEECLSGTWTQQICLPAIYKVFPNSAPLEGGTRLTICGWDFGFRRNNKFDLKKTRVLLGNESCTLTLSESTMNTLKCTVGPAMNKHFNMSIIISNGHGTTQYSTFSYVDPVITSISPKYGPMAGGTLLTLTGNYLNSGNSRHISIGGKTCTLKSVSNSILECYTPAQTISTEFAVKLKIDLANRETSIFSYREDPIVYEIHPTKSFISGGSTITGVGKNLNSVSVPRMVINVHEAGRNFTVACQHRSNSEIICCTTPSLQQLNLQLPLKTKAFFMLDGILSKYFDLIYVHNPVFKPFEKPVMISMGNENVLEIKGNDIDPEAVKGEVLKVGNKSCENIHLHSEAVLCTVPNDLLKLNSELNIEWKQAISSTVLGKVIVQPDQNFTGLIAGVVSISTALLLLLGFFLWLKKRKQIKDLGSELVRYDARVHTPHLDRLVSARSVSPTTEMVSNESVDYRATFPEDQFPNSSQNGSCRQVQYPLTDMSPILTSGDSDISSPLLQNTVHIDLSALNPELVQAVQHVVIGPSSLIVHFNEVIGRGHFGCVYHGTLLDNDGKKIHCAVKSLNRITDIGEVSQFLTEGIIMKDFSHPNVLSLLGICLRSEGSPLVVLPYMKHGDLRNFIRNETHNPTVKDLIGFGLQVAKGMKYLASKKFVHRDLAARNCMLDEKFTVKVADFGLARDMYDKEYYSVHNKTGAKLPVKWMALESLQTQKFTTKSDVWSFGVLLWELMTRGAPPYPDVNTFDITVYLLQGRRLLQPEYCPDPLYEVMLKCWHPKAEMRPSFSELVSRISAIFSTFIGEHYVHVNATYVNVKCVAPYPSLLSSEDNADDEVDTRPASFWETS
Vascular endothelial growth factor receptor 2 (Homo sapiens), sequence (P35968 whole entry): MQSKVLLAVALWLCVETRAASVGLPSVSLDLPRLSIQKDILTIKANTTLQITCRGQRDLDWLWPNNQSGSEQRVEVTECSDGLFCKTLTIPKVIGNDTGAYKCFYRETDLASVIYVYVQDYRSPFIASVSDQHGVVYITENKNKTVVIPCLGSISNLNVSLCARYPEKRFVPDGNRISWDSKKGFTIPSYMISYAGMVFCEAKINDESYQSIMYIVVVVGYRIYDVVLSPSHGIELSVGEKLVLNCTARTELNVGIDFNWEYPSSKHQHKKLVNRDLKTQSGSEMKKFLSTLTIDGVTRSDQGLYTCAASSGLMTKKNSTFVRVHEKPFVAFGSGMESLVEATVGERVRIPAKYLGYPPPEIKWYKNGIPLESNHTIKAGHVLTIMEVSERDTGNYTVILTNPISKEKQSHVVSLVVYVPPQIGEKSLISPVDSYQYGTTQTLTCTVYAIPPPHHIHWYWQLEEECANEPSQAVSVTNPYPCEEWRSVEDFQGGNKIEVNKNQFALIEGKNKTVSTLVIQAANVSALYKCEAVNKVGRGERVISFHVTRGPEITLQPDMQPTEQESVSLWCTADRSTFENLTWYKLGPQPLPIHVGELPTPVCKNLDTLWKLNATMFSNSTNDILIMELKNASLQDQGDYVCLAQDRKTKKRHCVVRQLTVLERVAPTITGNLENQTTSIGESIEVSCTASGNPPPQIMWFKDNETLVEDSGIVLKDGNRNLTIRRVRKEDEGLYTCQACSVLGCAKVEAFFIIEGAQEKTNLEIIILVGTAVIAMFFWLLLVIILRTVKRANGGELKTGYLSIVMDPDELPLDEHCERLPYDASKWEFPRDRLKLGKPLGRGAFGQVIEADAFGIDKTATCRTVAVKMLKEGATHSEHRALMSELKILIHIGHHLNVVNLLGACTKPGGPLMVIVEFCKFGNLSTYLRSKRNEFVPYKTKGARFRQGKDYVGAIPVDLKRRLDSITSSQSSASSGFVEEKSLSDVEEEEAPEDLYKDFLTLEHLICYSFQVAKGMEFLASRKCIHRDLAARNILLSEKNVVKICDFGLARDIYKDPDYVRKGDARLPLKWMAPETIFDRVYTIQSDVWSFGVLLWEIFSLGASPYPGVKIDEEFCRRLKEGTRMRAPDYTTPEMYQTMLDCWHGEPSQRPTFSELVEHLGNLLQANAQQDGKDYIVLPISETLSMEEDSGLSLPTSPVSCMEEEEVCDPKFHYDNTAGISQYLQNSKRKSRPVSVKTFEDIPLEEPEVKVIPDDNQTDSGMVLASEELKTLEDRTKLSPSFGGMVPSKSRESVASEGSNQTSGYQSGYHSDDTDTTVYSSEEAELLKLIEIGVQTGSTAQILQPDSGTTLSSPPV
Glycogen synthase kinase-3 beta (Homo sapiens), sequence (P49841 whole entry, looked up): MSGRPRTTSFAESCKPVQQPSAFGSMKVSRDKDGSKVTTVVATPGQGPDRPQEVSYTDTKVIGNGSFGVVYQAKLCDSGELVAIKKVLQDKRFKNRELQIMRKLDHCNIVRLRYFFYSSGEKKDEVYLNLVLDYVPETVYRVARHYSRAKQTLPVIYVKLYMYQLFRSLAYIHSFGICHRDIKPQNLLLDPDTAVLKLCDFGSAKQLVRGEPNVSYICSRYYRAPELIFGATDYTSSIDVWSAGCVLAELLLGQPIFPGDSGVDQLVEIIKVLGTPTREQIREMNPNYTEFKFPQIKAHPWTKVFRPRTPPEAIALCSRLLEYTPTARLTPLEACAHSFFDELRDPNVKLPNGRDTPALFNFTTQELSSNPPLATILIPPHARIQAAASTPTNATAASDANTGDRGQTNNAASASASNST

Structure (SMILES): Cc1ncc(NC(=O)c2cc(NC(=O)c3cc(F)cc(C(F)(F)F)c3)ccc2Cl)s1
IC50 [1]: 7 nM | Activity (NIH3T3): 0.11 µM | bioavailability [2]: 31% | clearance [3]: 2 mL/min/kg | Vd [4]: 1.4 L/kg | half-life [5]: 7.3 h | inhibition in vivo at 50 mg/kg (Mus musculus [6]): 100% | inhibition in vivo at 50 mg/kg (Mus musculus [7]): 100%

Structure (SMILES): CC(C)c1ncc(NC(=O)c2cc(NC(=O)c3cccc(C(F)(F)F)c3)ccc2Cl)s1
IC50 [1]: 13 nM | Activity (NIH3T3): 0.15 µM | bioavailability [2]: 65% | clearance [3]: 37 mL/min/kg | Vd [4]: 2.2 L/kg | half-life [5]: 1 h

Structure (SMILES): Cc1cc(C)cc(C(=O)Nc2ccc(Cl)c(C(=O)Nc3cncs3)c2)c1
IC50 [1]: 3 nM | Activity (NIH3T3): 0.11 µM

Structure (SMILES): Cc1ccc(NC(=O)c2cccc(N(C)S(C)(=O)=O)c2)cc1NC(=O)c1ccc2ncccc2c1
IC50 [1]: 89 nM

Structure (SMILES): CCN(CC)CCNC(=O)c1c(C)[nH]c(/C=C2\C(=O)Nc3ccc(F)cc32)c1C.O=C(O)C[C@H](O)C(=O)O [SUNITINIB MALATE]
Activity (NIH3T3): 0.09 µM

Structure (SMILES): Cc1cc(C)cc(C(=O)Nc2ccc(C)c(C(=O)Nc3cnc(C)s3)c2)c1
IC50 [1]: 4 nM | Activity (NIH3T3): 0.1 µM

Structure (SMILES): O=C(Nc1ccc(Cl)c(C(=O)Nc2cnc(C3CC3)s2)c1)c1cccc(C(F)(F)F)c1
IC50 [1]: 140 nM | Activity (NIH3T3): 0.1 µM

Structure (SMILES): O=C(Nc1ccc(Cl)c(C(=O)Nc2cccnc2)c1)c1ccc(Cl)c(Cl)c1
IC50 [1]: 3 nM | Activity (NIH3T3): 0.09 µM

Structure (SMILES): Cc1ccc(NC(=O)c2cccc(C(F)(F)F)c2)cc1C(=O)Nc1ccccc1
IC50 [1]: > 50000 nM | Activity (NIH3T3): >10 µM

Structure (SMILES): Cc1ncc(NC(=O)c2cc(NC(=O)c3cccc(C(F)(F)F)c3)ccc2C)s1
IC50 [1]: 10 nM | Activity (NIH3T3): 0.11 µM

Structure (SMILES): Cc1ncc(NC(=O)c2cc(NC(=O)c3cccc(Cl)c3)ccc2C)s1
IC50 [1]: 7 nM | Activity (NIH3T3): 0.32 µM

Structure (SMILES): Cc1ncc(NC(=O)c2cc(NC(=O)c3cccc(C(F)(F)F)c3)ccc2Cl)s1
IC50 [1]: 7 nM | Activity (NIH3T3): 0.05 µM | bioavailability [2]: 62% | clearance [3]: 13 mL/min/kg | Vd [4]: 1.1 L/kg | half-life [5]: 1.2 h | Activity [8]: 1% | Activity [9]: 5% | Activity [10]: 6% | Activity [11]: 7% | Activity [12]: 9% | Activity [13]: 10% | Activity [14]: 10% | Activity [15]: 45% | Activity [16]: 57% | Activity [17]: 91% | Activity [18]: 95% | Activity [19]: 107% | Activity [20]: 108% | Activity [21]: 109% | Activity [22]: 111% | Activity [23]: 111% | Activity [24]: 112% | Activity [25]: 112% | Activity [26]: 114% | Activity [27]: 116% | Activity [28]: 116% | Activity [29]: 118% | inhibition in vivo at 50 mg/kg (Mus musculus [6]): 70% | inhibition in vivo at 50 mg/kg (Mus musculus [7]): 35%

Structure (SMILES): Cc1ncc(NC(=O)c2cc(NC(=O)c3cc(F)cc(Cl)c3)ccc2Cl)s1
IC50 [1]: 11 nM | Activity (NIH3T3): 0.13 µM

Structure (SMILES): Cc1ccc(NC(=O)c2cccc(C(F)(F)F)c2)cc1NC(=O)c1cccnc1
IC50 [1]: 11 nM | Activity (NIH3T3): 2.15 µM

Structure (SMILES): Cc1cc(C)cc(C(=O)Nc2ccc(Cl)c(C(=O)Nc3cnc(C(C)C)s3)c2)c1
IC50 [1]: 31 nM | Activity (NIH3T3): 0.11 µM

Structure (SMILES): Cc1ccc(C(=O)Nc2cccc(C(F)(F)F)c2)cc1NC(=O)c1cccnc1
IC50 [1]: 32 nM | Activity (NIH3T3): 1.34 µM

Structure (SMILES): Cc1cc(C)cc(C(=O)Nc2ccc(Cl)c(C(=O)Nc3cnc(C)s3)c2)c1
IC50 [1]: 6 nM | Activity (NIH3T3): 0.06 µM | bioavailability [2]: 27% | clearance [3]: 14 mL/min/kg | Vd [4]: 1.2 L/kg | half-life [5]: 1.3 h | inhibition in vivo at 50 mg/kg (Mus musculus [6]): 90% | inhibition in vivo at 50 mg/kg (Mus musculus [7]): 60%

Further lines, with some results ahead:

IC50 [1]: 5 nM | bioavailability [2]: 20% | clearance [3]: 54 mL/min/kg | Vd [4]: 1.8 L/kg | half-life [5]: 0.5 h
Structure (SMILES): O=C(Nc1ccc(Cl)c(C(=O)Nc2cncs2)c1)c1cccc(Cl)c1
Activity (NIH3T3): 0.52 µM

IC50 [1]: 25 nM
Structure (SMILES): O=C(Nc1ccc(Cl)c(C(=O)Nc2cccnc2)c1)c1cccc(F)c1
Activity (NIH3T3): 1.64 µM

IC50 [1]: 3 nM
Structure (SMILES): O=C(Nc1ccc(Cl)c(C(=O)Nc2cccnc2)c1)c1cc(Cl)cc(Cl)c1
Activity (NIH3T3): 0.13 µM

IC50 [1]: 5 nM
Structure (SMILES): Cc1ccc(C(=O)Nc2ccc(Cl)c(C(=O)Nc3cccnc3)c2)cc1C
Activity (NIH3T3): 0.15 µM

IC50 [1]: 16 nM | bioavailability [2]: 76% | clearance [3]: 20 mL/min/kg | Vd [4]: 1.5 L/kg | half-life [5]: 1 h
Structure (SMILES): O=C(Nc1ccc(Cl)c(C(=O)Nc2cccnc2)c1)c1cccc(C(F)(F)F)c1
Activity (NIH3T3): 0.14 µM

IC50 [1]: 8 nM
Structure (SMILES): Cc1cc(C)cc(C(=O)Nc2ccc(Cl)c(C(=O)Nc3cccnc3)c2)c1
Activity (NIH3T3): 0.05 µM

IC50 [1]: 9 nM
Structure (SMILES): COc1cccc(C(=O)Nc2ccc(Cl)c(C(=O)Nc3cccnc3)c2)c1
Activity (NIH3T3): 0.94 µM

IC50 [1]: 16 nM
Structure (SMILES): CN(C)c1cccc(C(=O)Nc2ccc(Cl)c(C(=O)Nc3cccnc3)c2)c1
Activity (NIH3T3): 0.77 µM

IC50 [1]: 10 nM | bioavailability [2]: 28% | clearance [3]: 30 mL/min/kg | Vd [4]: 1.3 L/kg | half-life [5]: 0.8 h
Structure (SMILES): Cc1cccc(C(=O)Nc2ccc(Cl)c(C(=O)Nc3cccnc3)c2)c1
Activity (NIH3T3): 0.24 µM

IC50 [1]: 10 nM | bioavailability [2]: 33% | clearance [3]: 16 mL/min/kg | Vd [4]: 1.4 L/kg | half-life [5]: 1.1 h
Structure (SMILES): O=C(Nc1ccc(Cl)c(C(=O)Nc2cccnc2)c1)c1cccc(Cl)c1
Activity (NIH3T3): 0.33 µM

IC50 [1]: 37 nM | bioavailability [2]: 40% | clearance [3]: 16 mL/min/kg | Vd [4]: 1 L/kg | half-life [5]: 1 h
Structure (SMILES): Cc1ccc(NC(=O)c2cccc(C(F)(F)F)c2)cc1C(=O)Nc1cccnc1
Activity (NIH3T3): 0.23 µM

IC50 [1]: 4 nM | bioavailability [2]: 43% | clearance [3]: 12 mL/min/kg | Vd [4]: 0.9 L/kg | half-life [5]: 0.9 h
Structure (SMILES): Cc1ncc(NC(=O)c2cc(NC(=O)c3cccc(Cl)c3)ccc2Cl)s1
Activity (NIH3T3): 0.18 µM

IC50 [1]: 14 nM
Structure (SMILES): O=C(Nc1ccc(Cl)c(C(=O)Nc2cccnc2)c1)c1cccc(Br)c1
Activity (NIH3T3): 0.26 µM

IC50 [1]: 3 nM | bioavailability [2]: 40% | clearance [3]: 58 mL/min/kg | Vd [4]: 4.2 L/kg | half-life [5]: 1.2 h
Structure (SMILES): O=C(Nc1ccc(Cl)c(C(=O)Nc2cncs2)c1)c1cccc(C(F)(F)F)c1
Activity (NIH3T3): 0.27 µM

IC50 [1]: 6900 nM
Structure (SMILES): Cc1ccc(C(=O)Nc2cccc(C(F)(F)F)c2)cc1C(=O)Nc1cccnc1
